Screening data (PubChem BioAssay)
A selection: hits, their analogues and other compounds. The true share with any hit is near 3.9%.
OX1R antag-1: OX1R (human) antagonism; O43613; OX1R-expressing cells, FRET antagonist read-out; AID 485270; 1.8% of 330,000 active; inhibition, % at 6.6 µM; in the data active means inhibition mostly above about 38%, no sharp cut-off; inactive means mostly below about 40%;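 further: 0% = agonist challenge alone and 100% = reference antagonist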
OX1R antag-2: human HCRTR1 antagonism; O43613; CHO/OX1R cells, Fluo-8 calcium fluorescence, orexin A; inhibition, % at 5 µM; 0.43% of 330,000 active;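 active means inhibition above its plate's threshold, mean inhibition of all tested compounds on the plate plus 3 SD, cut at about 37% in these data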;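 further: 0% = orexin A challenge wells and 100% = SB-334867-A antagonist wells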
CHO parental Ca: counter-screen: ATP calcium response change in parental CHO cells. parental CHO-K1, ATP-induced calcium, Fluo-8 fluorescence. inhibition, % at 5.6 µM. AID 463079. 0.63% of 330,000 active;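 active means inhibition above that plate's mean sample inhibition plus 3 SD, cut at about 26% in these data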;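 further: 0% = ATP-challenged DMSO wells and 100% = DMSO wells without ATP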
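Test system: parental CHO cells; detection: calcium-sensitive Fluo-8 fluorescence; evaluation: percent inhibition of calcium signal; also added: ATP as calcium-mobilizing challenge; repeats: one well per compound; control set: ATP-challenged DMSO wells low, unchallenged DMSO wells high; compound: single nominal dose of 5.6 µM per compound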
TAAR1 agonist: human TAAR1 agonism; Q96RJ0; CHO RD-HGA16 TAAR1, Fluo-8 calcium fluorescence; vehicle wells 0%, saturating PEA agonist 100%; activation, % at 3 µM; 0.99% of 360,000 active; AID 624467;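 active means activation above the mean activation of all test compounds in the run plus 3 SD, cut at about 38% in these data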
Target sequence (Q96RJ0 whole entry, looked up): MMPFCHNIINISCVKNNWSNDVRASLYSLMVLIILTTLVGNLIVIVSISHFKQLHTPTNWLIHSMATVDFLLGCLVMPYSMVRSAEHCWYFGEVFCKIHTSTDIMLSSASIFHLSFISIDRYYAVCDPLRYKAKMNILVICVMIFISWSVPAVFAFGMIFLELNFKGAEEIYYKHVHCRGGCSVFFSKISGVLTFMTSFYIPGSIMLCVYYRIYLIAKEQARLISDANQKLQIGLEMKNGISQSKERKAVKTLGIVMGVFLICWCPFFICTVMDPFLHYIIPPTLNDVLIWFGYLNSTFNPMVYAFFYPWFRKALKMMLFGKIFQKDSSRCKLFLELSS
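Assay system – CHO-derived RD-HGA16 cells with stable Gα16 and human TAAR1 · Compound dosing – one-point dosing at 3 µM (nominal) · Incubation – 17-24 h seeding, 75 min 37 °C dye, 30 min RT · Measured by – kinetic Fluo-8 calcium fluorescence · Control set – DMSO vehicle as 0%, PEA at EC100 as 100% · Repeats – single well for each compound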
TAAR1 antag: human TAAR1 antagonism | Q96RJ0 | AID 624466 | inhibition, % at 3 µM | 1.5% of 360,000 active | CHO RD-HGA16 TAAR1, Fluo-8 calcium fluorescence, antagonist;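 active means inhibition above a per-plate cutoff, the mean inhibition of test compounds on that plate plus 3 SD, cut at about 49% in these data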;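 further: 0% = DMSO plus EC80 beta-PEA response and 100% = DMSO alone without agonist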
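System: CHO RD-HGA16 cells bearing hTAAR1. Reagent: EC80 β-phenethylamine stimulus. Schedule: seeding 17-24 h prior, 75-min 37 °C, 30-min RT dye loading. Signal: Fluo-8 intracellular calcium dye fluorescence, real-time kinetic reads. Read-out: % inhibition from peak post-agonist over basal fluorescence ratio. Benchmarks: vehicle wells and EC80 agonist wells. Replicates: n of 1.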
nonsel antag count: nonselective antagonism, TAAR1 counter-screen. shares compounds with TAAR1 antag. 77% of 2,400 active. counterscreen cell line, calcium fluorescence, antagonist mode. inhibition, % at 3 µM; in the data active means inhibition above about 22%;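 further: CHO-Ga16 host cells stimulated with ATP at an EC80 level; 0% = agonist EC80 plus vehicle and 100% = vehicle without agonist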
TAAR1 ant conf: human TAAR1 antagonism, confirmed; shares compounds with TAAR1 antag; TAAR1-expressing cells, fluorescence antagonist read-out; inhibition, % at 3 µM; 40% of 2,400 active; in the data active means inhibition above about 49%;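 further: CHO-Ga16 host cells challenged with agonist PEA near its EC80; 0% = agonist at EC80 plus vehicle and 100% = vehicle with no agonist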
Ga16 ag counter: counter-screen for TAAR1 antagonists: nonselective Ga16 agonists; shares compounds with TAAR1 antag; AID 651953; 18% of 2,400 active; activation, % at 3 µM; Ga16-expressing cells, calcium fluorescence, agonist counterscreen; in the data active means activation above about 12%;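 further: 0% = vehicle wells and 100% = saturating stimulus response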
TAAR1 ag count: activates human TAAR1 in antagonist counter-screen; shares compounds with TAAR1 antag; hTAAR1 cell line, fluorescence activation, agonist mode; activation, % at 3 µM; 2% of 2,400 active; in the data active means activation above about 37%;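 further: CHO cells stably expressing TAAR1 with calcium dye readout; 0% = DMSO vehicle and 100% = full agonist response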
Starred values were filed as active, the others as inactive.

COc1ccccc1N(CC(=O)NCCSCc1ccc(C)cc1)S(=O)(=O)c1ccccc1 was read as OX1R antag-1 59.5*, OX1R antag-2 11.1, CHO parental Ca 4.2, TAAR1 agonist 1.1, TAAR1 antag 84.0*, nonsel antag count 26.8*, TAAR1 ant conf 51.3*, Ga16 ag counter 4.4 and TAAR1 ag count 0.6.
CCC(=O)NCCSc1c[nH]c2ccccc12 was read as OX1R antag-1 8.3, OX1R antag-2 -1.3, CHO parental Ca -4.5, TAAR1 agonist 5.1 and TAAR1 antag -0.4.
Screening Cc1ccccc1NC(=O)Cn1nnc(S(=O)(=O)c2ccc(C(C)(C)C)cc2)c1N returned OX1R antag-1 5.1, OX1R antag-2 12.8, CHO parental Ca 9.7, TAAR1 agonist 28.6 and TAAR1 antag 23.9.
Cc1nc2ccccc2c(=O)n1/N=C/c1ccc(C(C)C)cc1 was read as OX1R antag-1 -0.8, OX1R antag-2 -14.2, CHO parental Ca -6.2, TAAR1 agonist 3.5, TAAR1 antag 61.0*, nonsel antag count 30.9*, TAAR1 ant conf 43.3, Ga16 ag counter 1.7 and TAAR1 ag count -2.6.
Cc1ccc(N2CC(C(=O)Nc3nnc(SCCN4CCOCC4)s3)CC2=O)cc1 (stereo unspecified) was read as OX1R antag-1 12.2, OX1R antag-2 -26.6, CHO parental Ca -10.3, TAAR1 agonist 4.0 and TAAR1 antag -15.3.
`CC(C)c1ccc(NC(=O)N(CCc2nc3ccccc3[nH]2)C2CCCC2)cc1` gave OX1R antag-1 16.6, OX1R antag-2 -33.3, CHO parental Ca -17.6, TAAR1 agonist 4.4, TAAR1 antag 54.1*, nonsel antag count 29.9*, TAAR1 ant conf 38.3, Ga16 ag counter 5.4 and TAAR1 ag count 6.3.
CC1(c2ccc(OC(F)F)cc2)NC(=O)N(CC(=O)Nc2cccc(S(N)(=O)=O)c2)C1=O (stereo unspecified) was read as OX1R antag-1 10.0, OX1R antag-2 -1.6, CHO parental Ca 5.1, TAAR1 agonist 1.8 and TAAR1 antag -11.8.
Screening NC(=O)C1CCN(c2nc(-c3ccc4ccccc4c3)cs2)CC1 returned OX1R antag-1 1.1, OX1R antag-2 19.7, CHO parental Ca -1.3, TAAR1 agonist 17.1 and TAAR1 antag 6.8.
For COc1cccc(C(C)(O)c2nc(-c3ccoc3)cs2)c1 (stereo unspecified) the results were TAAR1 agonist 2.1 and TAAR1 antag 4.9.
Cn1c(=O)n(C)c2cc([N+](=O)[O-])c(N3CCN(S(=O)(=O)c4ccccc4)CC3)cc21 was read as OX1R antag-1 40.2, OX1R antag-2 -12.6, CHO parental Ca -12.2, TAAR1 agonist 21.9, TAAR1 antag 61.9*, nonsel antag count 26.3*, TAAR1 ant conf 54.0*, Ga16 ag counter 14.7* and TAAR1 ag count 23.1.
`CCN(CC)c1ccc(NC(=O)/C=C/c2cc(Br)ccc2OC)cc1` gave OX1R antag-1 49.8*, OX1R antag-2 -18.8, CHO parental Ca -9.8, TAAR1 agonist -0.9, TAAR1 antag 74.2*, nonsel antag count 10.3, TAAR1 ant conf 34.7, Ga16 ag counter 6.0 and TAAR1 ag count 6.1.
Screening COc1ccc(NC(=O)CNC(=O)c2nn(-c3ccc(OC)c(OC)c3)c(=O)c3ccccc23)c(OC)c1 returned OX1R antag-1 3.9, OX1R antag-2 -26.8, CHO parental Ca -18.6, TAAR1 agonist 17.1 and TAAR1 antag 40.9.
CCOc1ccc(C(C(=O)NCC2CCCO2)N(C(=O)c2snc(C(N)=O)c2N)c2cccc(F)c2)cc1 (stereo unspecified) was read as OX1R antag-1 13.1, OX1R antag-2 -8.2, CHO parental Ca -13.4, TAAR1 agonist 17.0, TAAR1 antag 56.2*, nonsel antag count 28.3*, TAAR1 ant conf 49.9*, Ga16 ag counter 10.1 and TAAR1 ag count 22.7.
Screening O=C(NCc1ccccc1)C(c1ccccc1)N(Cc1ccc2c(c1)OCO2)C(=O)Cc1cccs1 (stereo unspecified) returned OX1R antag-1 47.8, OX1R antag-2 6.2, CHO parental Ca -18.7, TAAR1 agonist 10.0, TAAR1 antag 80.4*, nonsel antag count 39.9*, TAAR1 ant conf 58.7*, Ga16 ag counter 12.3* and TAAR1 ag count 8.4.
`CCC1CN(C(=O)N2CCC(C(=O)NCc3ccco3)CC2)c2cc(C)ccc2O1` (stereo unspecified) gave OX1R antag-1 23.5, OX1R antag-2 -30.3, CHO parental Ca -18.1, TAAR1 agonist 14.4, TAAR1 antag 49.5*, nonsel antag count 27.6*, TAAR1 ant conf 49.1*, Ga16 ag counter 9.3 and TAAR1 ag count 9.0.
`COc1ccc(-c2csc(NC(=O)CS(=O)(=O)c3ccccc3)n2)cc1` gave OX1R antag-1 14.9, OX1R antag-2 -20.3, CHO parental Ca -0.6, TAAR1 agonist 4.8 and TAAR1 antag -1.9.
For O=C(O)/C=C/C(=O)NCc1ccccc1 the results were OX1R antag-1 14.7, OX1R antag-2 -0.6, CHO parental Ca 2.4, TAAR1 agonist 11.7 and TAAR1 antag 0.1.
CCC[C@H]1CN(Cc2cccnc2)C(=O)[C@@H]1CC(=O)Nc1ccc(Br)cc1 was read as TAAR1 agonist 0.4 and TAAR1 antag -14.3.
Cc1cc(C)c(C)c(S(=O)(=O)N2CCC(C(=O)N(C)Cc3nc4ccccc4c(=O)[nH]3)CC2)c1C was read as TAAR1 agonist 33.7, TAAR1 antag 59.4*, nonsel antag count 27.5*, TAAR1 ant conf 43.3, Ga16 ag counter 8.1 and TAAR1 ag count 11.7.
Screening C/C(Nc1ccccc1C(F)(F)F)=C1/CCOC1=O returned OX1R antag-1 5.7, OX1R antag-2 -10.6, CHO parental Ca -18.8, TAAR1 agonist 0.9 and TAAR1 antag -11.3.
`NC(=O)c1ncn([C@@H]2O[C@H](C(=O)N[C@H](Cc3c[nH]c4ccccc34)C(=O)N3CCN(CC(=O)N4CCCC4)CC3)[C@@H](O)[C@H]2O)n1` gave TAAR1 agonist -0.1 and TAAR1 antag 0.4.
CN(C)c1ccc(/C=N/NC(=O)COc2ccccc2)cc1 was read as OX1R antag-1 15.0, OX1R antag-2 -20.0, CHO parental Ca 1.1, TAAR1 agonist -0.6 and TAAR1 antag -19.3.
